Here are results for four molecules from ChEMBL document CHEMBL2086333, “Albopunctatone, an antiplasmodial anthrone-anthraquinone from the Australian ascidian Didemnum albopunctatum” (J Nat Prod, 2012).

Each structure is given as a SMILES string. Calls of active or inactive are those of the source. The calls are words filed in the database; no cut-off is given here. Bounds are passed on as bounds.

The test system of data set [1] is MCF-10A. Put plainly: Toxicity against human MCF10A cells at =<40 uM incubated for 72 hrs by resazurin dye reduction assay. Type of data set: cell-based. The gist of the method:
(§1)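 Adherent cancer cells seeded according to growth rate, compound exposure 72 h at 37 °C, 5% CO2, highest concentration 40 μM. Resazurin at 600 μM final, 4 h, fluorescence 530/595 nm. % growth inhibition scaled between >10% DMSO or 20 μM puromycin (100%) and 0.4% DMSO (0%). Triplicate. IC50 by variable-slope nonlinear regression on log dose.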
In general terms: Resazurin is reduced to fluorescent resorufin, in cell work by metabolically active cells.

The test system of data set [2] is HEK293. The data set can be described thus: Toxicity against human HEK293 cells at =<40 uM incubated for 72 hrs by resazurin dye reduction assay. Type of data set: cell-based. The settings on record: hek293, 72 h. The method, boiled down:
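HEK293 adherent cells, compound exposure 72 h at 37 °C, 5% CO2, highest concentration 40 μM. Supernatant replaced with 10% Presto Blue in DMEM plus 2 mM glutamax, 3 h, fluorescence 530/595 nm. % inhibition scaled between >10% DMSO or 20 μM puromycin (100%) and 0.4% DMSO (0%). Triplicate. IC50 by variable-slope nonlinear regression.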

Data set [3] deals with Trypanosoma brucei brucei. Put plainly: Antitrypanosomal activity against Trypanosoma brucei brucei up to 40 uM incubated for 48 hrs by Alamar Blue assay. Format: functional, organism-based. The gist of the method: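 T. b. brucei at 2000 cells/mL in HMI-9 with 10% FCS and penicillin/streptomycin, preincubated 24 h. Compound in DMSO prediluted 1:20 in supplemented DMEM, tested up to 40 μM, 48 h at 37 °C, 5% CO2. Alamar Blue added, 2 h under the same conditions then 22 h RT. Fluorescence ex 535/em 590 nm.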

Data set [4] can be described thus: Selectivity index, ratio of cytotoxicity against human PANC1 cells to IC50 for chloroquine-sensitive Plasmodium falciparum 3D7. The settings on record: read-out: Selectivity Index. Format: toxicity, cell-based, PANC-1.
Data set [5] in a line: Selectivity index, ratio of cytotoxicity against human HEK293 cells to IC50 for chloroquine-sensitive Plasmodium falciparum 3D7. Type of data set: toxicity, cell-based. The settings on record: read-out: Selectivity Index.
Data set [6] deals with BXPC-3. Put plainly: Toxicity against human BxPC3 cells at =<40 uM incubated for 72 hrs by resazurin dye reduction assay. Format: cell-based. The settings on record: bxpc-3, 72 h. The method, boiled down:
as §1

The nature of data set [7]: Selectivity index, ratio of cytotoxicity against human SU8686 cells to IC50 for chloroquine-sensitive Plasmodium falciparum 3D7. To be noted: read-out: Selectivity Index. Format: toxicity, cell-based.
Data set [8] in a line: Selectivity index, ratio of cytotoxicity against human MDA-M cells to IC50 for chloroquine-sensitive Plasmodium falciparum 3D7. Format: toxicity, cell-based. The settings on record: read-out: Selectivity Index.
Data set [9] has as its system PANC-1. Put plainly: Toxicity against human PANC1 cells at =<40 uM incubated for 72 hrs by resazurin dye reduction assay. Format: cell-based. The settings on record: panc-1, 72 h. The method, boiled down: as §1
The subject of data set [10] is Plasmodium falciparum. Put plainly: Antimalarial activity against chloroquine-sensitive Plasmodium falciparum 3D7 assessed as reduction in parasite replication incubated for 72 hrs. To be noted: 3D7, 72 h.
Data set [11] concerns BT-474. Put plainly: Toxicity against human BT474 cells at =<40 uM incubated for 72 hrs by resazurin dye reduction assay. Format: cell-based. The settings on record: bt-474, 72 h. The gist of the method:
as §1

A short description of data set [12]: Selectivity index, ratio of cytotoxicity against human BxPC3 cells to IC50 for chloroquine-sensitive Plasmodium falciparum 3D7. Format: toxicity, cell-based, BXPC-3. The settings on record: read-out: Selectivity Index.
Data set [13] in a line: Selectivity index, ratio of cytotoxicity against human BT474 cells to IC50 for chloroquine-sensitive Plasmodium falciparum 3D7. The settings on record: read-out: Selectivity Index. Type of data set: toxicity, cell-based, BT-474.
Data set [14] in a line: Toxicity against human SU8686 cells at =<40 uM incubated for 72 hrs by resazurin dye reduction assay. Format: cell-based. The settings on record: su.86.86, 72 h. The gist of the method:
as §1

The nature of data set [15]: Selectivity index, ratio of cytotoxicity against human MCF10A cells to IC50 for chloroquine-sensitive Plasmodium falciparum 3D7. Type of data set: toxicity, cell-based, MCF-10A. To be noted: read-out: Selectivity Index.
The nature of data set [16]: Toxicity against human MDA-M cells at =<40 uM incubated for 72 hrs by resazurin dye reduction assay. Type of data set: cell-based. The gist of the method: as §1
Data set [17] deals with Plasmodium falciparum. Put plainly: Antimalarial activity against chloroquine-resistant Plasmodium falciparum Dd2 assessed as reduction in parasite replication incubated for 72 hrs. The settings on record: Dd2, 72 h.
For data set [18], the system named is Plasmodium falciparum. Put plainly: Antimalarial activity against chloroquine-resistant Plasmodium falciparum Dd2 assessed as reduction in parasite replication at 40 uM incubated for 72 hrs.
Data set [19] concerns Plasmodium falciparum. The data set can be described thus: Antimalarial activity against chloroquine-sensitive Plasmodium falciparum 3D7 assessed as reduction in parasite replication at 40 uM incubated for 72 hrs.
Data set [20] deals with BT-474. Put plainly: Growth inhibition of human BT474 cells at 20 uM incubated for 72 hrs by resazurin dye reduction assay. Type of data set: functional. To be noted: BT-474, 72 h, read-out: GI.
Data set [21] concerns PANC-1. Put plainly: Growth inhibition of human PANC1 cells at 20 uM incubated for 72 hrs by resazurin dye reduction assay. The settings on record: PANC-1, 72 h, read-out: GI. Format: functional.
Data set [22] can be described thus: Growth inhibition of human SU8686 cells at 20 uM incubated for 72 hrs by resazurin dye reduction assay. Format: functional. To be noted: SU.86.86, 72 h, read-out: GI.
Data set [23] is described as follows: Growth inhibition of human MDA-M cells at 20 uM incubated for 72 hrs by resazurin dye reduction assay. The settings on record: read-out: GI. Type of data set: functional.
Data set [24] can be described thus: Growth inhibition of human HEK293 cells at 20 uM incubated for 72 hrs by resazurin dye reduction assay. Type of data set: cell-based. To be noted: read-out: GI.
Data set [25] in a line: Growth inhibition of human MCF10A cells at 20 uM incubated for 72 hrs by resazurin dye reduction assay. Type of data set: cell-based, MCF-10A. To be noted: read-out: GI.
For data set [26], the system named is BXPC-3. Put plainly: Growth inhibition of human BxPC3 cells at 20 uM incubated for 72 hrs by resazurin dye reduction assay. Format: functional. The settings on record: BXPC-3, 72 h, read-out: GI.

The term IC50 denotes the concentration that inhibits the measured activity by half.

In the case of `O=C1c2cccc(O)c2C(=O)c2c1ccc(C1(O)c3cccc(O)c3C(=O)c3c(O)cccc31)c2O` [ALBOPUNCTATONE], the Activity result in data set [1], in data set [2], in data set [6], in data set [9], in data set [11] and in data set [14] was “Non-toxic” in each case. Further, the Activity result in data set [16] was “Non-toxic”. For the same molecule, the result in data set [3] was inactive. Besides, the selectivity ratio in data set [4], in data set [5], in data set [7], in data set [8], in [12] and in [13] was over 9.1 in each case. Further, the selectivity ratio in data set [15] was over 9.1. Further, the IC50 is 4400 nM in data set [10] and 5300 nM in data set [17].
As for `C[C@@H]1CC[C@H]2[C@@H](C)C(=O)O[C@@H]3O[C@@]4(C)CC[C@@H]1[C@]32OO4` [ARTEMISININ], the IC50 in data set [10] stood at 7.2 nM.
Consider `O=C1c2cccc(O)c2C(=O)c2c(O)cccc21` [DANTHRON], for which the Activity result in [1], in data set [2], in data set [6], in data set [9], in data set [11] and in [14] was “Non-toxic” each time. Also, in data set [16], the Activity result is “Non-toxic”. The result in data set [3], in data set [18] and in data set [19] was inactive.
Consider `COc1ccc(C[C@H](N)C(=O)N[C@H]2[C@@H](O)[C@H](n3cnc4c(N(C)C)ncnc43)O[C@@H]2CO)cc1` [PUROMYCIN], for which the inhibition of growth at 20 µM in data set [20], in data set [21], in [22], in data set [23] and in data set [26] was 100% throughout. Also, in [10], the IC50 is 89 nM. Moreover, the inhibition at 72 h, 20 µM in data set [24] and in data set [25] was 100% throughout.
